In ChEMBL document CHEMBL5724801, “EUbOPEN Chemogenomics Library - Multiplex” (2024):
Where “and” joins values, the source holds several entries; their conditions need not be identical. Equal entries are not always repeated.

Columns and labels:
Assay type in all cases: toxicity, cell-based
[1] = system: HEK-293T; test: Multiplex assay against HEK293T; details: human
Method in brief: (§1)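 Cells were classed with CellPathfinder machine-learning gating, first as Hoechst high-intensity objects or normal cells, then (normal cells) as healthy, pyknosed or fragmented nuclei, and finally (pyknosed cells) as mitotic or apoptotic. Staining of live cells at seeding used Hoechst33342, BioTracker Green Microtubule Cytoskeleton Dye, MitoTracker Red and Annexin V Alexa Fluor 680, with imaging on a CQ1 microscope at 37°C and 5% CO2 after compound addition. Tubulin, mitochondrial-mass and membrane-permeability phenotypes are per cents of healthy-nucleus cells.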

[2] = system: Fibroblast; test: Multiplex assay against human fibroblast; method in brief: as §1
[3] = system: U2OS; test: Multiplex assay against U2OS; details: human; method in brief: as §1
[4] = 12 h, 1 µM, compound concentration 1 uM
[5] = 12 h, 10 µM, compound concentration 10 uM
[6] = 24 h, 1 µM, compound concentration 1 uM
[7] = 24 h, 10 µM, compound concentration 10 uM
[8] = 48 h, 1 µM, compound concentration 1 uM
[9] = 48 h, 10 µM, compound concentration 10 uM

Cc1cc(NC(=O)NCCN2CCC(O)(Cc3ccccc3)CC2)c2ccccc2n1 [PALOSURAN]
Population Apoptotic (%) [1, 4]: 36% and 48%
Population Fragmented Nuclei (%) [1, 4]: 7% and 9%
Population Healthy Nuclei (%) [1, 4]: 77% and 81%
Population Hoechst High Intensity Objects (%) [1, 4]: 6% and 9%
Population Membrane Permeable-Phenotype (%) [1, 4]: 0%
Population Mitochondria Different-Phenotype (%) [1, 4]: 42% and 57%
Population Mitotic Cells (%) [1, 4]: 63% and 52%
Population Normal (%) [1, 4]: 93% and 90%
Population Pyknosed Nuclei (%) [1, 4]: 14% and 8%
Population Tubulin-Different-Phenotype (%) [1, 4]: 25% and 26%
Total Cell Count [1, 4]: 373 and 326
Population Apoptotic (%) [1, 5]: 38% and 61%
Population Fragmented Nuclei (%) [1, 5]: 5%
Population Healthy Nuclei (%) [1, 5]: 81% and 75%
Population Hoechst High Intensity Objects (%) [1, 5]: 8%
Population Membrane Permeable-Phenotype (%) [1, 5]: 0%
Population Mitochondria Different-Phenotype (%) [1, 5]: 53% and 76%
Population Mitotic Cells (%) [1, 5]: 61% and 38%
Population Normal (%) [1, 5]: 91%
Population Pyknosed Nuclei (%) [1, 5]: 12% and 18%
Population Tubulin-Different-Phenotype (%) [1, 5]: 41% and 42%
Total Cell Count [1, 5]: 461 and 346
Population Apoptotic (%) [1, 6]: 17% and 46%
Population Fragmented Nuclei (%) [1, 6]: 9% and 10%
Population Healthy Nuclei (%) [1, 6]: 78% and 76%
Population Hoechst High Intensity Objects (%) [1, 6]: 6% and 4%
Population Membrane Permeable-Phenotype (%) [1, 6]: 0%
Population Mitochondria Different-Phenotype (%) [1, 6]: 24% and 45%
Population Mitotic Cells (%) [1, 6]: 82% and 53%
Population Normal (%) [1, 6]: 93% and 95%
Population Pyknosed Nuclei (%) [1, 6]: 11% and 13%
Population Tubulin-Different-Phenotype (%) [1, 6]: 19% and 14%
Total Cell Count [1, 6]: 511 and 343
Population Apoptotic (%) [1, 7]: 35% and 51%
Population Fragmented Nuclei (%) [1, 7]: 8% and 7%
Population Healthy Nuclei (%) [1, 7]: 79% and 83%
Population Hoechst High Intensity Objects (%) [1, 7]: 4% and 6%
Population Membrane Permeable-Phenotype (%) [1, 7]: 0%
Population Mitochondria Different-Phenotype (%) [1, 7]: 43% and 64%
Population Mitotic Cells (%) [1, 7]: 64% and 48%
Population Normal (%) [1, 7]: 95% and 93%
Population Pyknosed Nuclei (%) [1, 7]: 11% and 9%
Population Tubulin-Different-Phenotype (%) [1, 7]: 32% and 26%
Total Cell Count [1, 7]: 598 and 396
Population Apoptotic (%) [1, 8]: 19% and 32%
Population Fragmented Nuclei (%) [1, 8]: 15% and 13%
Population Healthy Nuclei (%) [1, 8]: 79% and 81%
Population Hoechst High Intensity Objects (%) [1, 8]: 3%
Population Membrane Permeable-Phenotype (%) [1, 8]: 1% and 0%
Population Mitochondria Different-Phenotype (%) [1, 8]: 16% and 24%
Population Mitotic Cells (%) [1, 8]: 80% and 67%
Population Normal (%) [1, 8]: 96%
Population Pyknosed Nuclei (%) [1, 8]: 5%
Population Tubulin-Different-Phenotype (%) [1, 8]: 12% and 15%
Total Cell Count [1, 8]: 938 and 552
Population Apoptotic (%) [1, 9]: 29% and 41%
Population Fragmented Nuclei (%) [1, 9]: 15% and 9%
Population Healthy Nuclei (%) [1, 9]: 75% and 84%
Population Hoechst High Intensity Objects (%) [1, 9]: 5% and 4%
Population Membrane Permeable-Phenotype (%) [1, 9]: 0%
Population Mitochondria Different-Phenotype (%) [1, 9]: 34% and 42%
Population Mitotic Cells (%) [1, 9]: 70% and 58%
Population Normal (%) [1, 9]: 94% and 95%
Population Pyknosed Nuclei (%) [1, 9]: 8% and 6%
Population Tubulin-Different-Phenotype (%) [1, 9]: 17% and 19%
Total Cell Count [1, 9]: 874 and 570
Population Apoptotic (%) [2, 4]: 37% and 40%
Population Fragmented Nuclei (%) [2, 4]: 10% and 26%
Population Healthy Nuclei (%) [2, 4]: 77% and 44%
Population Hoechst High Intensity Objects (%) [2, 4]: 2% and 9%
Population Membrane Permeable-Phenotype (%) [2, 4]: 3% and 1%
Population Mitotic Cells (%) [2, 4]: 62% and 59%
Population Normal (%) [2, 4]: 97% and 90%
Population Pyknosed Nuclei (%) [2, 4]: 12% and 28%
Population Tubulin-Different-Phenotype (%) [2, 4]: 19% and 46%
Total Cell Count [2, 4]: 133 and 143
Population Apoptotic (%) [2, 5]: 40% and 41%
Population Fragmented Nuclei (%) [2, 5]: 14% and 28%
Population Healthy Nuclei (%) [2, 5]: 69% and 49%
Population Hoechst High Intensity Objects (%) [2, 5]: 1% and 6%
Population Membrane Permeable-Phenotype (%) [2, 5]: 0% and 3%
Population Mitochondria Different-Phenotype (%) [2, 5]: 13% and 3%
Population Mitotic Cells (%) [2, 5]: 59% and 58%
Population Normal (%) [2, 5]: 98% and 93%
Population Pyknosed Nuclei (%) [2, 5]: 15% and 22%
Population Tubulin-Different-Phenotype (%) [2, 5]: 37% and 51%
Total Cell Count [2, 5]: 178 and 113
Population Apoptotic (%) [2, 6]: 53% and 40%
Population Fragmented Nuclei (%) [2, 6]: 15% and 27%
Population Healthy Nuclei (%) [2, 6]: 73% and 50%
Population Hoechst High Intensity Objects (%) [2, 6]: 2% and 6%
Population Mitochondria Different-Phenotype (%) [2, 6]: 0% and 21%
Population Mitotic Cells (%) [2, 6]: 46% and 60%
Population Normal (%) [2, 6]: 97% and 93%
Population Pyknosed Nuclei (%) [2, 6]: 10% and 22%
Total Cell Count [2, 6]: 129 and 119
Population Apoptotic (%) [2, 7]: 42% and 60%
Population Fragmented Nuclei (%) [2, 7]: 14% and 30%
Population Healthy Nuclei (%) [2, 7]: 77% and 47%
Population Hoechst High Intensity Objects (%) [2, 7]: 1% and 3%
Population Membrane Permeable-Phenotype (%) [2, 7]: 0% and 3%
Population Mitochondria Different-Phenotype (%) [2, 7]: 8% and 1%
Population Mitotic Cells (%) [2, 7]: 57% and 40%
Population Normal (%) [2, 7]: 98% and 96%
Population Pyknosed Nuclei (%) [2, 7]: 8% and 22%
Population Tubulin-Different-Phenotype (%) [2, 7]: 37% and 48%
Total Cell Count [2, 7]: 178 and 117
Population Apoptotic (%) [2, 8]: 50% and 61%
Population Fragmented Nuclei (%) [2, 8]: 16% and 42%
Population Healthy Nuclei (%) [2, 8]: 72% and 44%
Population Hoechst High Intensity Objects (%) [2, 8]: 3% and 7%
Population Membrane Permeable-Phenotype (%) [2, 8]: 0% and 14%
Population Mitotic Cells (%) [2, 8]: 50% and 38%
Population Normal (%) [2, 8]: 96% and 92%
Population Pyknosed Nuclei (%) [2, 8]: 11% and 13%
Total Cell Count [2, 8]: 126 and 149
Population Apoptotic (%) [2, 9]: 55% and 61%
Population Fragmented Nuclei (%) [2, 9]: 19% and 38%
Population Healthy Nuclei (%) [2, 9]: 69% and 44%
Population Hoechst High Intensity Objects (%) [2, 9]: 5% and 2%
Population Membrane Permeable-Phenotype (%) [2, 9]: 0% and 2%
Population Mitochondria Different-Phenotype (%) [2, 9]: 10% and 6%
Population Mitotic Cells (%) [2, 9]: 44% and 38%
Population Normal (%) [2, 9]: 94% and 97%
Population Pyknosed Nuclei (%) [2, 9]: 10% and 16%
Population Tubulin-Different-Phenotype (%) [2, 9]: 36% and 61%
Total Cell Count [2, 9]: 186 and 112
Population Apoptotic (%) [3, 4]: 80% and 71%
Population Fragmented Nuclei (%) [3, 4]: 27% and 19%
Population Healthy Nuclei (%) [3, 4]: 65% and 71%
Population Hoechst High Intensity Objects (%) [3, 4]: 1% and 0%
Population Membrane Permeable-Phenotype (%) [3, 4]: 4% and 2%
Population Mitochondria Different-Phenotype (%) [3, 4]: 2% and 0%
Population Mitotic Cells (%) [3, 4]: 20% and 28%
Population Normal (%) [3, 4]: 98% and 100%
Population Pyknosed Nuclei (%) [3, 4]: 6% and 9%
Population Tubulin-Different-Phenotype (%) [3, 4]: 1%
Total Cell Count [3, 4]: 220 and 145
Population Apoptotic (%) [3, 5]: 72% and 66%
Population Fragmented Nuclei (%) [3, 5]: 30% and 17%
Population Healthy Nuclei (%) [3, 5]: 59% and 70%
Population Hoechst High Intensity Objects (%) [3, 5]: 3%
Population Membrane Permeable-Phenotype (%) [3, 5]: 6% and 12%
Population Mitochondria Different-Phenotype (%) [3, 5]: 1% and 2%
Population Mitotic Cells (%) [3, 5]: 28% and 33%
Population Normal (%) [3, 5]: 96%
Population Pyknosed Nuclei (%) [3, 5]: 9% and 11%
Population Tubulin-Different-Phenotype (%) [3, 5]: 1% and 8%
Total Cell Count [3, 5]: 266 and 107
Population Apoptotic (%) [3, 6]: 94% and 66%
Population Fragmented Nuclei (%) [3, 6]: 26% and 17%
Population Healthy Nuclei (%) [3, 6]: 66% and 74%
Population Hoechst High Intensity Objects (%) [3, 6]: 1%
Population Membrane Permeable-Phenotype (%) [3, 6]: 3% and 7%
Population Mitochondria Different-Phenotype (%) [3, 6]: 3% and 7%
Population Normal (%) [3, 6]: 98%
Population Pyknosed Nuclei (%) [3, 6]: 6% and 8%
Population Tubulin-Different-Phenotype (%) [3, 6]: 2% and 3%
Total Cell Count [3, 6]: 276 and 173
Population Apoptotic (%) [3, 7]: 92% and 75%
Population Fragmented Nuclei (%) [3, 7]: 26% and 19%
Population Healthy Nuclei (%) [3, 7]: 65% and 74%
Population Hoechst High Intensity Objects (%) [3, 7]: 3%
Population Membrane Permeable-Phenotype (%) [3, 7]: 4% and 11%
Population Mitochondria Different-Phenotype (%) [3, 7]: 0% and 1%
Population Normal (%) [3, 7]: 96%
Population Pyknosed Nuclei (%) [3, 7]: 8% and 6%
Population Tubulin-Different-Phenotype (%) [3, 7]: 2% and 5%
Total Cell Count [3, 7]: 297 and 129
Population Apoptotic (%) [3, 8]: 96% and 84%
Population Fragmented Nuclei (%) [3, 8]: 25% and 15%
Population Healthy Nuclei (%) [3, 8]: 68% and 73%
Population Hoechst High Intensity Objects (%) [3, 8]: 1% and 3%
Population Membrane Permeable-Phenotype (%) [3, 8]: 5% and 7%
Population Mitochondria Different-Phenotype (%) [3, 8]: 3% and 5%
Population Normal (%) [3, 8]: 98% and 97%
Population Pyknosed Nuclei (%) [3, 8]: 6% and 11%
Population Tubulin-Different-Phenotype (%) [3, 8]: 3% and 4%
Total Cell Count [3, 8]: 411 and 233
Population Apoptotic (%) [3, 9]: 97% and 89%
Population Fragmented Nuclei (%) [3, 9]: 20% and 16%
Population Healthy Nuclei (%) [3, 9]: 70% and 72%
Population Hoechst High Intensity Objects (%) [3, 9]: 1%
Population Membrane Permeable-Phenotype (%) [3, 9]: 5% and 7%
Population Mitochondria Different-Phenotype (%) [3, 9]: 2% and 4%
Population Mitotic Cells (%) [3, 9]: 2% and 10%
Population Normal (%) [3, 9]: 98%
Population Pyknosed Nuclei (%) [3, 9]: 9% and 10%
Population Tubulin-Different-Phenotype (%) [3, 9]: 2% and 1%
Total Cell Count [3, 9]: 421 and 180
